# Laboratory results published in ChEMBL document CHEMBL1155909, “Discovery and stereoselective synthesis of the novel isochroman neurokinin-1 receptor antagonist 'CJ-17,493'” (Bioorg Med Chem, 2008).
# B1: Cytochrome P450 2D6 (Homo sapiens) (protein)
# chain: MGLEALVPLAVIVAIFLLLVDLMHRRQRWAARYPPGPLPLPGLGNLLHVDFQNTPYCFDQLRRRFGDVFSLQLAWTPVVVLNGLAAVREALVTHGEDTADRPPVPITQILGFGPRSQGVFLARYGPAWREQRRFSVSTLRNLGLGKKSLEQWVTEEAACLCAAFANHSGRPFRPNGLLDKAVSNVIASLTCGRRFEYDDPRFLRLLDLAQEGLKEESGFLREVLNAVPVLLHIPALAGKVLRFQKAFLTQLDELLTEHRMTWDPAQPPRDLTEAFLAEMEKAKGNPESSFNDENLRIVVADLFSAGMVTTSTTLAWGLLLMILHPDVQRRVQQEIDDVIGQVRRPEMGDQAHMPYTTAVIHEVQRFGDIVPLGVTHMTSRDIEVQGFRIPKGTTLITNLSSVLKDEAVWEKPFRFHPEHFLDAQGHFVKPEAFLPFSAGRRACLGEPLARMELFLFFTSLLQHFSFSVPTGQPRPSHHGVFAFLVSPSPYELCAVPR
# Tests used:
# Substance-P receptor = Substance-P receptor (Homo sapiens, UniProt P25103); test: Displacement of [3H]SP from NK1 receptor in human IM9 cells
# Liver microsomes = test: Metabolic stability in human liver microsome assessed as ratio of half life between CYP2D6-deficient microsome and CYP2D6-deficient microsome with addition of exogenous CYP2D6; type: ADME
# Summary of the method: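 Half-lives were measured in CYP2D6-deficient human liver microsomes with and without added exogenous CYP2D6. The value is the ratio of the half-life without CYP2D6 to the half-life with it.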
# Cytochrome P450 2D6 [1] = molecular target: T1, Cytochrome P450 2D6 (Homo sapiens, UniProt P10635); test: Binding affinity to human CYP2D6 using bufuralol as substrate; type: ADME
# Gerbillinae [2] = test: Inhibition of [Sar9, Met(O2)11]SP-induced foot tapping in gerbil at 1 mg/kg, sc relative to CP-122721; conditions: dose 1 mg/kg, route subcutaneous
# Gerbillinae [3] = test: Inhibition of [Sar9, Met(O2)11]SP-induced foot tapping in gerbil at 0.1 mg/kg, sc relative to CP-122721; conditions: for inhibition (INH) / inhibition in vivo at 0.1 mg/kg: dose 0.1 mg/kg, route subcutaneous
# Mustela putorius furo [4] = test: Antiemetic activity against cisplatin-induced emesis in ferrets at 0.1 mg/kg, sc; type: functional; conditions: route subcutaneous
# Summary of the method: (§1)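 Ferrets were given the test compound sc 30 min before cisplatin (10 mg/kg, ip). Retching and vomiting/gagging episodes were counted against vehicle control. Groups were n = 4–5, data are mean ± SEM, and Student's t-test was used. Results are given as ED90 (mg/kg, sc) or as % inhibition at the stated dose.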
# Cytochrome P450 2D6 [5] = molecular target: T1, Cytochrome P450 2D6; test: (§2) Inhibition of human CYP2D6 at 5 uM; type: ADME; conditions: 5 µM
# Mustela putorius furo [6] = test: Antiemetic activity against cisplatin-induced emesis in sc dosed ferrets; type: functional, organism-based; conditions: for ED90: Mustela putorius, sc, read-out: ED90
# Summary of the method: as §1
# Gerbillinae [7] = test: Inhibition of [Sar9, Met(O2)11]SP-induced foot tapping in sc dosed gerbil
# Mustela putorius furo [8] = test: Antiemetic activity against cisplatin-induced emesis in ferrets at 1 mg/kg, sc; type: functional; conditions: route subcutaneous
# Summary of the method: as §1
# [9] = molecular target: Substance-P receptor (Cavia porcellus) (UniProt P30547); test: Activity at NK1 receptor in po dosed guinea pig ureter assessed as capsaicin-induced plasma protein leakage; type: organism-based
# Summary of the method: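 Guinea pigs were dosed orally. Capsaicin (30 µM) was given ip and caused plasma protein leakage in the ureter, taken as activation of peripheral NK1 receptors. Inhibition was measured across doses, and the ED50 was derived in mg/kg, po.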
# [10] = Oral bioavailability in rat at 1 to 30 mg/kg; type: ADME, organism-based; conditions: in vivo
# Summary of the method: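 Rats received 1–30 mg/kg orally as the hydrochloride salt dissolved in water. Oral bioavailability was determined against iv data.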
# [11] = Volume of distribution at steady state in dog at 1 mg/kg, iv; type: ADME, organism-based, Canis lupus familiaris; set-up: dose 1 mg/kg, route intravenous; conditions: in vivo, read-out: Vdss
# Summary of the method: (§3)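 Dogs received 1 mg/kg iv. Plasma clearance, steady-state volume of distribution and half-life were derived.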
# [12] = molecular target: Sodium channel protein type 2 subunit alpha (Rattus norvegicus, UniProt P04775); test: Displacement of [3H]batrachotoxinin from rat sodium channel type 2A subunit expressed in CHO-CNa2A cells […]; type: cell-based
# [13] = Half life in dog at 1 mg/kg, iv; type: ADME, organism-based, Canis lupus familiaris; set-up: dose 1 mg/kg, route intravenous; conditions: in vivo
# Summary of the method: as §3
# [14] = Clearance in rat at 0.3 mg/kg, iv; type: ADME, organism-based; set-up: dose 0.3 mg/kg, route intravenous; conditions: in vivo
# Summary of the method: (§4)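 Rats received 0.3 mg/kg iv. Plasma clearance, steady-state volume of distribution and half-life were derived from plasma levels.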
# [15] = Half life in rat at 0.3 mg/kg, iv; type: ADME, organism-based; set-up: dose 0.3 mg/kg, route intravenous; conditions: in vivo
# Summary of the method: as §4
# [16] = Clearance in dog at 1 mg/kg, iv; type: ADME, organism-based, Canis lupus familiaris; set-up: dose 1 mg/kg, route intravenous; conditions: in vivo
# Summary of the method: as §3
# [17] = Displacement of [3H]desmethoxyverapamil from L-type calcium channel
# [18] = Volume of distribution at steady state in rat at 0.3 mg/kg, iv; type: ADME, organism-based; set-up: dose 0.3 mg/kg, route intravenous; conditions: in vivo, read-out: Vdss
# Summary of the method: as §4
# Mustela putorius furo [19] = test: Antiemetic activity against cisplatin-induced emesis in ferrets at 0.3 mg/kg, sc; type: functional; conditions: route subcutaneous
# Summary of the method: as §1
# CYP2D6 = CYP2D6 (Homo sapiens, UniProt P10635); test: as §2; type: ADME
# [20] = Oral bioavailability in dog at 5 mg/kg; type: ADME, organism-based, Canis lupus familiaris; conditions: in vivo
# Summary of the method: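 Dogs were dosed orally at 5 mg/kg as a water solution. Oral bioavailability was determined.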
# [21] = substrate: COc1cc2c(cc1CN[C@H]1CCCN[C@H]1c1ccccc1)[C@](C)(C(F)(F)F)OCC2; test: Activity of CYP2D6 for hydroxylation in human liver microsomes; type: ADME, Microsome
# [22] = substrate: COc1cc2c(cc1CN[C@H]1CCCN[C@H]1c1ccccc1)[C@](C)(C(F)(F)F)OCC2; test: Activity of CYP2D6 for N-dealkylation in human liver microsomes; type: ADME, Microsome
# Sequence of Substance-P receptor (P25103 whole entry): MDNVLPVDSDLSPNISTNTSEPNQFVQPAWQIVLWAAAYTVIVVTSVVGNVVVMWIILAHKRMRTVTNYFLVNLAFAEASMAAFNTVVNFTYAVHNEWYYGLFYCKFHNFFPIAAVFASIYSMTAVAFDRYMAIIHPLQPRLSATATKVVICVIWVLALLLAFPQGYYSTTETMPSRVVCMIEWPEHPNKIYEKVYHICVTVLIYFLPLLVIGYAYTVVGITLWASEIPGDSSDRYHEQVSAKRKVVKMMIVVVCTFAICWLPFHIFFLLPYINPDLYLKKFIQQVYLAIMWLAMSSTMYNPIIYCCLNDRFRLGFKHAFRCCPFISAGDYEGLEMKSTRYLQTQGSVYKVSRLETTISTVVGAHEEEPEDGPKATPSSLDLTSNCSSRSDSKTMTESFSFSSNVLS
# Sequence of Substance-P receptor (Cavia porcellus) (P30547 whole entry): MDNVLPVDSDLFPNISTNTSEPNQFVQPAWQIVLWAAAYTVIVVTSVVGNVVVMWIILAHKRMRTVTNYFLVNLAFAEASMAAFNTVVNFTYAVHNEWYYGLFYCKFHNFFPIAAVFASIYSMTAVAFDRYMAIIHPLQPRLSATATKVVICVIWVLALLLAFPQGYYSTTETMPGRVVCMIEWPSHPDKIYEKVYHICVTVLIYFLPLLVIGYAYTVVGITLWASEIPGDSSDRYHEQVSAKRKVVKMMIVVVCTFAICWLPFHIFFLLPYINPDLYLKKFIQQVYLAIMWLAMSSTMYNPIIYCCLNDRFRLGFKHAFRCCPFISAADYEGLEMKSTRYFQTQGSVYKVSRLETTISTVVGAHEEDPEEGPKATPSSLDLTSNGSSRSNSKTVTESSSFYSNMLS
# Sequence of Sodium channel protein type 2 subunit alpha (P04775 whole entry): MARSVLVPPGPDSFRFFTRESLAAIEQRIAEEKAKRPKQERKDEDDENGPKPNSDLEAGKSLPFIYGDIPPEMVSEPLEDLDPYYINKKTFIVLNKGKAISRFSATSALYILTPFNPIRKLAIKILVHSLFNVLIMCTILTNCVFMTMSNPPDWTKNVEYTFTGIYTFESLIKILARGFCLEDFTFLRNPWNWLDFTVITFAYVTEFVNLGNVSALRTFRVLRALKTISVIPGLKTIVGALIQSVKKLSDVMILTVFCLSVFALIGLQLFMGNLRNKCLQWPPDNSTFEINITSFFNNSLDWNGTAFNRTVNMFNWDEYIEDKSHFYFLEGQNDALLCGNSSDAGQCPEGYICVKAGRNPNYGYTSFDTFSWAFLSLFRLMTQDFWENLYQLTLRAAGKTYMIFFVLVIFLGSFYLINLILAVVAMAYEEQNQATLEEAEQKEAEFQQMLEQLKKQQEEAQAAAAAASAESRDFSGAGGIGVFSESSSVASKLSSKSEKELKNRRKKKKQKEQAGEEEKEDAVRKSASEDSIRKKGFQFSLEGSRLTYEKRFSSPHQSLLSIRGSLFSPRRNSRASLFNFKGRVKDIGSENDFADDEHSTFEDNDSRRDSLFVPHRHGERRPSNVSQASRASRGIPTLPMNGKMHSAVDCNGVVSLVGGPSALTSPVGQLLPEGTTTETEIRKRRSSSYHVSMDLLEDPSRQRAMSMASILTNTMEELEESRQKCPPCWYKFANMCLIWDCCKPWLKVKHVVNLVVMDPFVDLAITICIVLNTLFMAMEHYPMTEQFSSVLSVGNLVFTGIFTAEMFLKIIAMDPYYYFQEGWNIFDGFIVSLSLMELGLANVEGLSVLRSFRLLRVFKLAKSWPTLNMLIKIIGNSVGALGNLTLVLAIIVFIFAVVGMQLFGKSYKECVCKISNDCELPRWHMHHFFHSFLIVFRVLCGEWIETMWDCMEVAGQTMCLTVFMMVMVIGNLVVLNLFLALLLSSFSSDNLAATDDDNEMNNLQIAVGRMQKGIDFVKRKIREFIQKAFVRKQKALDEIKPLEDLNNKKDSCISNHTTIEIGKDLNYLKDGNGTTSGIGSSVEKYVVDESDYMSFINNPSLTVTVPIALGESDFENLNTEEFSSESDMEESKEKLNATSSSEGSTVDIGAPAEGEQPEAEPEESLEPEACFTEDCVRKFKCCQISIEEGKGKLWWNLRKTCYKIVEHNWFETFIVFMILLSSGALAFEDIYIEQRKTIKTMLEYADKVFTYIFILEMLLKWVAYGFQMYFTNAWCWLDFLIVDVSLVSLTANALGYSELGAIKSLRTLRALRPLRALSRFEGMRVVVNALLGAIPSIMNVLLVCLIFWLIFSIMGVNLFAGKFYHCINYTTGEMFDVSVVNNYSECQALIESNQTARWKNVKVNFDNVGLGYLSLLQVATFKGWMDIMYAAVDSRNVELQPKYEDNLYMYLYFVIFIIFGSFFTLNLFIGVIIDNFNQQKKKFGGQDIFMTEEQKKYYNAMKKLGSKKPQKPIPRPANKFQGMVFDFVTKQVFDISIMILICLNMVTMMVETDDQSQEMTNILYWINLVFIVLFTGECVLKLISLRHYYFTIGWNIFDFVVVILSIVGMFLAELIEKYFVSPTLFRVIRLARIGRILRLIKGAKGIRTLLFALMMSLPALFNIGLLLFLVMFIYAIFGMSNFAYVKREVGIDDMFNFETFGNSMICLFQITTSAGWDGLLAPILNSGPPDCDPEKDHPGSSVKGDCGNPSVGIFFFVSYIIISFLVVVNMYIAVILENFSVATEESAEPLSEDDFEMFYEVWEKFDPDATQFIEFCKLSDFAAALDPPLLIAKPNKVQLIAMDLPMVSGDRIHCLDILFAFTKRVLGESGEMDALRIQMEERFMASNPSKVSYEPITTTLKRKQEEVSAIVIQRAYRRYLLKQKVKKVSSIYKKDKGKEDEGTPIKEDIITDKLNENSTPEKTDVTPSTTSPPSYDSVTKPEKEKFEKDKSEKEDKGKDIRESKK
molecule,measurement,setting,value
COc1cc2c(cc1CN[C@H]1CCCN[C@H]1c1ccccc1)C(C)(C(F)(F)F)CCC2 (mixture of isomers; 21),IC50,Substance-P receptor,< 100 pM
same,Ratio,Liver microsomes,1.8
same,Ki,Cytochrome P450 2D6 [1],120000 pM
same,inhibition (INH),Gerbillinae [2],91%
same,inhibition (INH),Gerbillinae [3],86%
same,inhibition in vivo at 0.1 mg/kg,Mustela putorius furo [4],97%
COc1cc2c(cc1CN[C@H]1CCCN[C@H]1c1ccccc1)C(C(F)(F)F)CC2 (mixture of isomers; 10),IC50,Substance-P receptor,900 pM
same,inhibition (INH),Cytochrome P450 2D6 [5],74.2%
same,ED100,Mustela putorius furo [6],1 mg/kg
same,ED90,Mustela putorius furo [6],0.12 mg/kg
same,ED50,Gerbillinae [7],0.11 mg/kg
same,inhibition in vivo at 1 mg/kg,Mustela putorius furo [8],100%
COc1cc2c(cc1CN[C@H]1CCCN[C@H]1c1ccccc1)[C@](C)(C(F)(F)F)OCC2 [listing 1 of 2 here],ED50,[9],0.005 mg/kg
COc1cc2c(cc1CN[C@H]1CCCN[C@H]1c1ccccc1)C(C)(C(F)(F)F)CCC2 (mixture of isomers; 22),IC50,Substance-P receptor,340 pM
same,inhibition (INH),Cytochrome P450 2D6 [5],90%
same,inhibition (INH),Gerbillinae [2],87%
same,inhibition (INH),Gerbillinae [3],26%
COc1cc2c(cc1CN[C@H]1CCCN[C@H]1c1ccccc1)[C@](C)(C(F)(F)F)OCC2.Cl.Cl,bioavailability,[10],< 1%
COc1cc2c(cc1CN[C@H]1CCCN[C@H]1c1ccccc1)C(C(F)(F)F)CCC2 (mixture of isomers; 17),IC50,Substance-P receptor,500 pM
same,Ratio,Liver microsomes,7.35
same,inhibition (INH),Cytochrome P450 2D6 [5],76.5%
same,ED100,Mustela putorius furo [6],1 mg/kg
same,ED90,Mustela putorius furo [6],0.17 mg/kg
same,inhibition (INH),Gerbillinae [2],77%
same,inhibition in vivo at 0.1 mg/kg,"Gerbillinae [3]; Gerbillinae, sc",55%
COc1cc2c(cc1CN[C@H]1CCCN[C@H]1c1ccccc1)C(C)(C(F)(F)F)OC2 (mixture of isomers; 15),IC50,Substance-P receptor,< 100 pM
same,Ratio,Liver microsomes,2.1
same,inhibition (INH),Cytochrome P450 2D6 [5],73%
same,ED100,Mustela putorius furo [6],0.3 mg/kg
same,ED90,Mustela putorius furo [6],0.05 mg/kg
same,Ki,Cytochrome P450 2D6 [1],660000 pM
same,inhibition (INH),Gerbillinae [2],77%
COc1cc2c(cc1CN[C@H]1CCCN[C@H]1c1ccccc1)[C@](C)(C(F)(F)F)OCC2 [listing 2 of 2 here],Vd,[11],11 L/kg
same,IC50,Substance-P receptor,< 100 pM
same,Ki,Substance-P receptor,200 pM
same,IC50,[12],48000 pM
same,half-life,[13],3.8 h
same,ED90,Mustela putorius furo [6],0.07 mg/kg
same,clearance,[14],11 mL/min/kg
same,half-life,[15],8.8 h
same,clearance,[16],31.7 mL/min/kg
same,IC50,[17],164000 pM
same,Vd,[18],7 L/kg
same,ED50,Gerbillinae [7],0.043 mg/kg
COc1cc2c(cc1CN[C@H]1CCCN[C@H]1c1ccccc1)C(C)(C(F)(F)F)OC2 (mixture of isomers; 14),IC50,Substance-P receptor,< 100 pM
same,inhibition (INH),Cytochrome P450 2D6 [5],41.8%
same,inhibition (INH),Gerbillinae [2],69%
same,inhibition (INH),Gerbillinae [3],15%
COc1ccc(C(F)C(F)(F)F)cc1CN[C@H]1CCCN[C@H]1c1ccccc1 (mixture of isomers),inhibition in vivo at 0.3 mg/kg,Mustela putorius furo [19],97%
same,IC50,Substance-P receptor,700 pM
same,Ratio,Liver microsomes,1.83
same,inhibition at 5 µM,CYP2D6,46.6%
same,ED50,Gerbillinae [7],0.16 mg/kg
same,inhibition in vivo at 0.1 mg/kg,Mustela putorius furo [4],97%
COc1ccc(C(C)(OC)C(F)(F)F)cc1CN[C@H]1CCCN[C@H]1c1ccccc1 (mixture of isomers),inhibition at 5 µM,CYP2D6,62.6%
same,inhibition in vivo at 1 mg/kg,"Gerbillinae [2]; Gerbillinae, sc",55%
same,ED50,Gerbillinae [7],0.11 mg/kg
same,inhibition in vivo at 0.1 mg/kg,"Gerbillinae [3]; Gerbillinae, sc",63%
same,inhibition in vivo at 0.1 mg/kg,Mustela putorius furo [4],15%
COc1cc2c(cc1CN[C@H]1CCCN[C@H]1c1ccccc1)C(C)(C(F)(F)F)OC2 (mixture of isomers; 16),inhibition in vivo at 0.3 mg/kg,Mustela putorius furo [19],99%
same,IC50,Substance-P receptor,160 pM
same,inhibition (INH),Cytochrome P450 2D6 [5],81%
same,inhibition (INH),Gerbillinae [2],94%
same,inhibition (INH),Gerbillinae [3],87%
COc1cc2c(cc1CN[C@H]1CCCN[C@H]1c1ccccc1)C(C(F)(F)F)OC2 (mixture of isomers),IC50,Substance-P receptor,< 100 pM
same,inhibition at 5 µM,CYP2D6,66.4%
same,% inhibition at 0.1 mg/kg,"Gerbillinae [3]; Gerbillinae, sc",84%
same,inhibition in vivo at 0.1 mg/kg,Mustela putorius furo [4],99%
COc1cc2c(cc1CN[C@H]1CCCN[C@H]1c1ccccc1)[C@](C)(C(F)(F)F)OCC2.O,bioavailability,[20],9.8%
B1,Km,[21],16.6 µM
same,Km,[22],2.3 µM
